Results: ChEMBL document CHEMBL5131497, “Design, Synthesis, and Characterization of TNP-2198, a Dual-Targeted Rifamycin-Nitroimidazole Conjugate with Potent Activity against Microaerophilic and Anaerobic Bacterial Pathogens” (J Med Chem, 2022)
Converted amounts (≈) assume the structure as drawn. The source made the active and inactive calls. The rule behind the calls is not given here.

Experiments:
[1] = Drug distribution in Sprague-Dawley rat stomach tissue measured at 2 hrs; type: ADME, tissue-based; conditions: read-out: Ct
Procedure, shortened: (§1)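 Sprague–Dawley rats were dosed with TNP-2198. Concentrations were measured in plasma (ng/mL) and in tissues or contents (ng/g) at 0.5, 2, 6, 12 and 24 h after dosing. Values below the limit of quantification are reported as BLOQ.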

[2] = Oral bioavailability in Sprague-Dawley rat at 50 mg/kg; type: ADME, organism-based; conditions: in vivo
[3] = Drug distribution in Sprague-Dawley rat large intestine content measured at 0.5 hrs; type: ADME, tissue-based; conditions: read-out: Ct; procedure, shortened: as §1
[4] = Drug distribution in Sprague-Dawley rat brain measured at 24 hrs; type: ADME, tissue-based; conditions: in vivo, BLD = below limit of detection; procedure, shortened: as §1
Veillonella parvula = experiment: Antibacterial activity against Veillonella parvula ATCC 17745 MMX 1272; type: functional
[5] = Drug distribution in Sprague-Dawley rat stomach tissue measured at 12 hrs; type: ADME, tissue-based; conditions: read-out: Ct; procedure, shortened: as §1
[6] = Drug distribution in Sprague-Dawley rat large intestine content measured at 6 hrs; type: ADME, tissue-based; conditions: read-out: Ct; procedure, shortened: as §1
[7] = Drug distribution in Sprague-Dawley rat brain measured at 12 hrs; type: ADME, tissue-based; conditions: in vivo, BLD = below limit of detection; procedure, shortened: as §1
Helicobacter pylori [8] = experiment: Resistance development in Helicobacter pylori MMX 3719 assessed as spontaneous resistance frequency using at 1.90 x 10^8 CFU inoculum at 2 ug/ml; type: functional; conditions: dose 2 µg/ml
Procedure, shortened: (§2)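 H. pylori MMX 3719 exposed to 0.5, 1, 2 and 4 µg/mL drug with an inoculum of 1.90×10^8 CFU at each level. Two independent tests were run, and resistant colonies were counted and averaged. A spontaneous resistance frequency was reported for each concentration, and the MPC was taken across the concentrations tested.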

Helicobacter pylori [9] = experiment: Bactericidal activity against Helicobacter pylori ATCC 700824 assessed as reduction in CFU at 4 to 16 times MIC by time kill assay; type: functional, organism-based
Clostridioides difficile [10] = experiment: Resistance development in Clostridioides difficile MMX 4381 assessed as spontaneous resistance frequency using at 1.23 x 10^9 CFU inoculum at 4 ug/ml; type: functional; conditions: dose 4 µg/ml
[11] = Drug distribution in Sprague-Dawley rat ascites fluid measured at 24 hrs; type: ADME, tissue-based, Ascitic fluid; conditions: in vivo, BLD = below limit of detection; procedure, shortened: as §1
[12] = Drug distribution in Sprague-Dawley rat plasma measured at 6 hrs; type: ADME, cell-free; procedure, shortened: as §1
[13] = Half life in C57BL/6 mouse at 20 mg/kg, po; type: ADME, organism-based; conditions: in vivo
Procedure, shortened: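 Single-dose PK of TNP-2198 was run in C57BL/6 mice (IV 5 mg/kg; PO 20 mg/kg) and beagle dogs (IV 5 mg/kg; PO 25 mg/kg). Terminal half-life (h) was derived from plasma profiles, together with Tmax, Vdss, CL, AUC and oral bioavailability.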

[14] = AUC in Sprague-Dawley rat at 10 mg/kg, iv; type: ADME, organism-based; set-up: dose 10 mg/kg, route iv; conditions: in vivo
Procedure, shortened: (§3)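 Plasma PK after single intravenous or oral dosing. Mice C57BL/6 at 5 mg/kg IV or 20 mg/kg PO; Sprague–Dawley rats at 10 mg/kg IV or 50 mg/kg PO; beagle dogs at 5 mg/kg IV or 25 mg/kg PO. AUC reported in ng·h/mL. Clearance from the IV arms in mL/min·kg.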

Bacteroides ovatus = experiment: Antibacterial activity against metronidazole-resistant Bacteroides ovatus MMX 3504; type: functional
[15] = Half life in Sprague-Dawley rat at 10 mg/kg, iv; type: ADME, organism-based; conditions: in vivo
[16] = Drug distribution in Sprague-Dawley rat large intestine tissue measured at 2 hrs; type: ADME, tissue-based; conditions: read-out: Ct; procedure, shortened: as §1
Helicobacter pylori [17] = experiment: Resistance development in Helicobacter pylori MMX 3719 assessed as spontaneous resistance frequency using at 1.90 x 10^8 CFU inoculum at 4 ug/ml; type: functional; conditions: dose 4 µg/ml; procedure, shortened: as §2
Clostridium sporogenes = experiment: Antibacterial activity against Clostridium sporogenes ATCC 19404; type: functional
Gardnerella vaginalis [18] = experiment: Resistance development in Gardnerella vaginalis MMX 5973 assessed as spontaneous resistance frequency using at 4.50 x 10^8 CFU inoculum at 0.5 ug/ml; type: functional; conditions: dose 0.5 µg/ml
Procedure, shortened: (§4)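 Resistant colonies were counted at each drug concentration in two separate tests (test 1, test 2) and averaged. The spontaneous resistance frequency was taken from the mean colony count relative to the inoculum plated. Drug levels tested were 0.5, 1, 2 and 4 µg/mL, and a mutation prevention concentration (MPC) was also reported.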

[19] = Drug distribution in Sprague-Dawley rat ascites fluid measured at 2 hrs; type: ADME, tissue-based, Ascitic fluid; conditions: read-out: Ct; procedure, shortened: as §1
Clostridioides difficile [20] = experiment: Antibacterial activity against Clostridioides difficile clinical isolate China; type: functional
[21] = AUC in Sprague-Dawley rat at 50 mg/kg, po; type: ADME, organism-based; set-up: dose 50 mg/kg, route po; conditions: in vivo; procedure, shortened: as §3
[22] = Drug distribution in Sprague-Dawley rat large intestine tissue measured at 6 hrs; type: ADME, tissue-based; conditions: read-out: Ct; procedure, shortened: as §1
Fusobacterium nucleatum [23] = experiment: Antibacterial activity against Fusobacterium nucleatum ATCC 10953; type: functional
[24] = Drug distribution in Sprague-Dawley rat brain measured at 2 hrs; type: ADME, tissue-based; conditions: read-out: Ct; procedure, shortened: as §1
Fusobacterium nucleatum [25] = experiment: Antibacterial activity against Fusobacterium nucleatum ATCC 25586; type: functional
[26] = Drug distribution in Sprague-Dawley rat large intestine tissue measured at 12 hrs; type: ADME, tissue-based; conditions: read-out: Ct; procedure, shortened: as §1
Staphylococcus aureus = experiment: Antibacterial activity against Staphylococcus aureus ATCC 29213; type: functional
[27] = Drug distribution in Sprague-Dawley rat ascites fluid measured at 6 hrs; type: ADME, tissue-based, Ascitic fluid; conditions: read-out: Ct; procedure, shortened: as §1
Actinomyces naeslundii = experiment: Antibacterial activity against Actinomyces naeslundii ATCC 1210; type: functional
[28] = AUC in Beagle dog at 25 mg/kg, po; type: ADME, organism-based, Canis lupus familiaris; set-up: dose 25 mg/kg, route po; conditions: in vivo; procedure, shortened: as §3
Clostridioides difficile [29] = experiment: Antibacterial activity against fluoroquinolone-resistant Clostridioides difficile CB1939 measured after 3 days; type: functional; conditions: CB1939, 72 h, time 3 day
[30] = Drug distribution in Sprague-Dawley rat stomach content measured at 6 hrs; type: ADME, tissue-based; conditions: read-out: Ct; procedure, shortened: as §1
[31] = Drug distribution in Sprague-Dawley rat brain measured at 0.5 hrs; type: ADME, tissue-based; conditions: read-out: Ct; procedure, shortened: as §1
Syrian golden hamster = experiment: Antibacterial activity against Clostridioides difficile UNT-103-1 infected in Syrian hamster assessed as mortality at 5 mg/kg, po administered once a daily for 5 days after 18 hrs post 10 mg/kg clindamycin treatment and measured after 7 to 9 days; type: functional, Mesocricetus auratus; conditions: time 7-9 day
Procedure, shortened: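 Male Golden Syrian hamsters (80-90 g), housed singly, were gavaged with C. difficile UNT103-1 grown in sporulation medium broth and diluted to OD600 1 in prereduced broth. […] From 18 h later, drug or vehicle was given by oral gavage once daily for 5 days. Survival was recorded through day 21.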

[32] = Drug distribution in Sprague-Dawley rat vaginal secretion measured at 24 hrs; type: ADME, tissue-based, Vaginal fluid; conditions: female, read-out: Ct; procedure, shortened: as §1
Gardnerella vaginalis [33] = experiment: Resistance development in Gardnerella vaginalis MMX 5973 assessed as spontaneous resistance frequency using at 4.50 x 10^8 CFU inoculum at 1 ug/ml; type: functional; conditions: dose 1 µg/ml; procedure, shortened: as §4
[34] = Drug distribution in Sprague-Dawley rat plasma measured at 12 hrs; type: ADME, cell-free; procedure, shortened: as §1
[35] = Drug distribution in Sprague-Dawley rat brain measured at 6 hrs; type: ADME, tissue-based; conditions: read-out: Ct; procedure, shortened: as §1
[36] = Drug distribution in Sprague-Dawley rat ascites fluid measured at 12 hrs; type: ADME, tissue-based, Ascitic fluid; conditions: read-out: Ct; procedure, shortened: as §1
[37] = Drug distribution in Sprague-Dawley rat stomach content measured at 0.5 hrs; type: ADME, tissue-based; conditions: read-out: Ct; procedure, shortened: as §1
[38] = Drug distribution in Sprague-Dawley rat vaginal secretion measured at 12 hrs; type: ADME, tissue-based, Vaginal fluid; conditions: female, read-out: Ct; procedure, shortened: as §1
[39] = Drug distribution in Sprague-Dawley rat stomach tissue measured at 24 hrs; type: ADME, tissue-based; conditions: read-out: Ct; procedure, shortened: as §1
Gardnerella vaginalis [40] = experiment: Antibacterial activity against Gardnerella vaginalis clinical isolate China; type: functional

## CO[C@H]1/C=C/O[C@@]2(C)Oc3c(C)c(O)c4c(c3C2=O)C2=NC3(CCN(CCn5c([N+](=O)[O-])cnc5C)CC3)NC2=C(NC(=O)/C(C)=C\C=C\[C@H](C)[C@H](O)[C@@H](C)[C@@H](O)[C@@H](C)[C@H](OC(C)=O)[C@@H]1C)C4=O [RIFASUTENIZOL]
[1]
  concentration at 2 h: 72500 ng/g
[2]
  bioavailability: 48%
[3]
  concentration at 0.5 h: 1480 ng/g
[4]
  Ct: Bld
Veillonella parvula
  MIC: 2 µg/mL (≈ 2.12 µM)
[5]
  concentration at 12 h: 114 ng/g
[6]
  concentration at 6 h: 84300 ng/g
[7]
  Ct: Bld
Helicobacter pylori [8]
  Activity: <5 10^-9No_unit
Helicobacter pylori [9]
  Activity: Active
Clostridioides difficile [10]
  Activity: <8 10^-9No_unit
[11]
  Ct: Bld
[12]
  concentration at 6 h: 1440 ng/mL
[13]
  half-life: 30.6 min
[14]
  AUC: 6490 ng·h/mL
Bacteroides ovatus
  MIC: 0.12 µg/mL (≈ 0.127 µM)
[15]
  half-life: 46.2 min
[16]
  concentration at 2 h: 8410 ng/g
Helicobacter pylori [17]
  Activity: <5 10^-9No_unit
Clostridium sporogenes
  MIC: 0.015 µg/mL (≈ 0.0159 µM)
Gardnerella vaginalis [18]
  Activity: <2 10^-9No_unit
[19]
  concentration at 2 h: 5270 ng/g
Clostridioides difficile [20]
  MIC: ≤ 0.06 µg/mL
  MIC90: 1 µg/mL (≈ 1.06 µM)
[21]
  AUC: 15400 ng·h/mL
[22]
  concentration at 6 h: 3660 ng/g
Fusobacterium nucleatum [23]
  MIC: 0.12 µg/mL (≈ 0.127 µM)
[24]
  concentration at 2 h: 392 ng/g
Fusobacterium nucleatum [25]
  MIC: 0.001 µg/mL (≈ 0.00106 µM)
[26]
  concentration at 12 h: 31.6 ng/g
Staphylococcus aureus
  MIC: 0.015 µg/mL (≈ 0.0159 µM)
[27]
  concentration at 6 h: 3480 ng/g
Actinomyces naeslundii
  MIC: 0.001 µg/mL (≈ 0.00106 µM)
[28]
  AUC: 14800 ng·h/mL
Clostridioides difficile [29]
  MIC: ≤ 0.002 µg/mL
[30]
  concentration at 6 h: 28800 ng/g
[31]
  concentration at 0.5 h: 114 ng/g
Syrian golden hamster
  Activity: 10%
[32]
  concentration at 24 h: 54.6 ng/g
Gardnerella vaginalis [33]
  Activity: <2 10^-9No_unit
[34]
  concentration at 12 h: 4.33 ng/mL
[35]
  concentration at 6 h: 156 ng/g
[36]
  concentration at 12 h: 84.5 ng/g
[37]
  concentration at 0.5 h: 3.26e+06 ng/g
[38]
  concentration at 12 h: 366 ng/g
[39]
  concentration at 24 h: 14.4 ng/g
Gardnerella vaginalis [40]
  MIC: ≤ 0.004 µg/mL
  MIC90: 0.06 µg/mL (≈ 0.0636 µM)
